These results are taken from the RNAGym collection of RNA variant scans (doi:10.1126/science.aae0568).

Sequences and labels used below:
B1: tRNA (parent)
chain: GUUCCGUUGGCGUAAUGGUAACGCGUCUCCCUCCUAAGGAGAAGACUGCGGGUUCGAGUCCCGUACGGAACG

Variants at the floor of the assay were thinned out. A value given as a limit tells only on which side of the number the result lay.

Variants of B1 are the subject of this data set. The experiment in a line: yeast fitness relative to wild type (ratio to wild type); higher = fitter; tRNA-Arg(CCU), competitive growth, 37 C, YPD. The gist of the method:
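Variants of the tRNA-Arg(CCU) gene were chemically synthesised with a 3% per-site mutation rate across 69 sites and placed at the native genomic locus in Saccharomyces cerevisiae. Six parallel replicates of the pooled strains were competed in YPD at 37°C for 24 hours, and gene amplicons from the start and end populations were read by 100-nucleotide paired-end sequencing. Darwinian fitness relative to wild type was derived from changes in genotype frequencies. Genotypes required ≥ 100 starting reads, and estimates < 0.5 were set to 0.5.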
Turning to GUUCCGUUGGCGUAAUGGCAACGCGCCUCCCUCCUAAGGAGAAGACUGCGGGUUCGAGUCCCGUACGGAACG [U19C U26C], the yeast fitness came out at 0.928.
The same measure for GUUCCGUUGGCGUAAUGGGAACGCGUCUUCCUCCUAAGGAGAAGACUGCGGGUUCGAGUCCCGUACGGAACG [U19G C29U]: 0.795; for GUUCCGUUGGCGUAAUGGCAACGCGUCUCCCUCCUAAGGAGAAGACUGCGGGUUCAAGUCCCGUACGGAACG [U19C G56A]: 0.91.
In the case of GUUCCGUUGGCGUAAUGGGAACGCGUCUUCCUCCUAAGGAGAAGACUGCGGGUUCGAGUCCCGUACGGACCG [U19G C29U A70C] it was at most 0.5.
For the variant GUUCCGUUGGCGUAAUGGCAACGCGUCUCCCUCCUAAGGAGAAGACUGCGGGUUCGAGUCCCGUACGCAACG [U19C G68C], the yeast fitness amounted to 0.83.
In the case of GUUCCGUUGGCGUAAUGGGAACGCGUUUCCCUCCUAAGGAGCAGACUGCGGGUUCGAGUCCCGUACGGAACG [U19G C27U A42C] it was at most 0.5; in that of GUUCCGUUGGCGUAAUGGGAACGAGUCUCUCUCCUAAGGAGAAGACUGCGGGUUCGAGUCCCGUACGGAACG [U19G C24A C30U], at most 0.5; in that of GUUCCGUUGGCGUAAUGGGCACGCGCCUCCCUCCUAAGGAAAAGACUGCGGGUUCGAGUCCCAUAUGGAACG [U19G A20C U26C G41A G63A C66U], at most 0.5.
In the case of GUUCCGUUGGCGUAAUGGCAACGCGUCUCCCUCCUAAGGAGAAGACUACGGGUUCGACUCACGUACGGAACG [U19C G48A G58C C61A] it was at most 0.5; in that of GUUCCGUUGGCGUAAUGGCAACGCGUCUCCCACCUAAGGAGAAGACUGCGGGUUCGAGUCCCGUACAGAACG [U19C U32A G67A], 0.65; in that of GUUCCGUUGGCGUAAUGGGAACGCGUCUCCCUCCUAAGGAGAAGACUGCGGGUUCGAGUCCCGUACGGAUCG [U19G A70U], 1.02.
The same measure for GUUCCGUUGGCGUAAUGGGAACGCGUCUCCCUCCUAAGGAGAAGACUGCGGGUUCGAGUCCCGUACGGACCG [U19G A70C]: 0.999; for GUUCCGUUGGCGUAAUGGGUACGCGUCUCCCUCCUAAGGAGAAGACUGCGGAUUCGAGUCCCGUACGGAACG [U19G A20U G52A]: 0.698.
Regarding GUUCCGUUGGCGUAAUGGCAACGCGGCUCCCUCCUCAGGAGAAGACUGCGGGUUCGAGUCCCGUACGGAACG [U19C U26G A36C], the yeast fitness was at most 0.5.
Regarding GUUCCGUUGGCGUAAUGGGAACGAGUCUCCCUCGUAAGGAGAAGACUGCGGGUUCGAGUCCCGUACGGAACG [U19G C24A C34G], the yeast fitness came out at 0.75.
The same measure for GUUCCGUUGGCGUAAUGGGAGCGCGUCUCCCUCCUAAGGAGAAGACUGCGGGUUCGAGUCCCGUACGGAACG [U19G A21G]: 1.05; for GUUCCGUUGGCGUAAUGGGUACGCGUCUCCCUCCUAAGGAGAAGACUGCGGGUUCGAGUCCCGUACGGUACG [U19G A20U A69U]: 0.86; for GUUCCGUUGGCGUAAUGGGAUCGCGUCUGCCUCCUAAGGAGAAGACUGCGGGUUCGAGUCCCGUACGGAACG [U19G A21U C29G]: 0.62.
The same measure for GUUCCGUUGGCGUAAUGGCAACGCGUCUCCCACCUACGGAGAAGACUGCGGGUUGGAGUCCCGUACGGAACG [U19C U32A A37C C55G]: at most 0.5; for GUUCCGUUGGCGUAAUGGGAACGCGUCUCCCUCCUAGGGAGAAGACUGCGGGUUCGAGUCCCGUACGGAACG [U19G A37G]: 0.76.
GUUCCGUUGGCGUAAUGGGAACGCGUCUACCUCCUAAGGAGAAGUCUGCGGGUUCGAGUCCCGUACGGAACG [U19G C29A A45U]: the yeast fitness is at most 0.5.
As to GUUCCGUUGGCGUAAUGGGAACGCGUGUCCCUCCUAAGGAGAAGACUGCGGGUUCGAGUCCCGUCGGGAACG [U19G C27G A65C C66G], the yeast fitness is 0.907.
For GUUCCGUUGGCGUAAUGGGAACGCGUCUCCCUCCUAAGGGGAAGACUGCGGGUUGGAGUCCCGUCCGGAACG [U19G A40G C55G A65C], the yeast fitness is at most 0.5.
The same measure for GUUCCGUUGGCGUAAUGGGAACGCGUCUCUCUCCUAAGGAGAAGACUGCGGGUUUGGGUCCCGUACGGAACG [U19G C30U C55U A57G]: at most 0.5; for GUUCCGUUGGCGUAAUGGGAAUGCGUCUCCUUCCUAAGGUGAAGACUGCGGGUUCGAGUCCCGUACAGAACG [U19G C22U C31U A40U G67A]: 0.637.
The same measure for GUUCCGUUGGCGUAAUGGGUACGCGUGUCCCUCCUAAGGAGAAGACUGCGGGUUCGAAUCCCGUACGGAACG [U19G A20U C27G G58A]: 0.527; for GUUCCGUUGGCGUAAUGGCAACGCGACUCCCACCUAAGGAGAAGACUGCGGGUUCGAGUCCCGUACGGAACG [U19C U26A U32A]: 0.541.
In the case of GUUCCGUUGGCGUAAUGGGAACGCGUCUCCCUCCUAAGGAGAAGACUGCGGGUUCGGGUCCCGUAUGGAACG [U19G A57G C66U] it was at most 0.5; in that of GUUCCGUUGGCGUAAUGGGAACGCGUCUACCUCCUAAGGAGAAGACUGCGGGUUCGAGUCCCGUACGGUACG [U19G C29A A69U], at most 0.5; in that of GUUCCGUUGGCGUAAUGGGAACGCGUCUCCCUCCUAGGGAGAAGACUGCGGGUUCGAGUCCCGUAUGGAACG [U19G A37G C66U], 0.639.
For GUUCCGUUGGCGUAAUGGGAAUGCGUCUCCCUCCUAAGGAGAAGACUGUGGGUUCGAGUCCAGUACGGAACG [U19G C22U C49U C62A], the yeast fitness is at most 0.5.
In the case of GUUCCGUUGGCGUAAUGGGAACGCGUCUCCCUCCUAAGGAGAAGACUGCGGGUUCGAGUCCCGUACGGCACG [U19G A69C], the yeast fitness is 0.856.
In the case of GUUCCGUUGGCGUAAUGGGAACGCGUCUCCCUCCUAAGGAGAAGACUGCGGGUUCGAGUCCCGUACGGUACG [U19G A69U] it was 0.892; in that of GUUCCGUUGGCGUAAUGGCAACGCGCCUCCCUCCUAAGGAGAAAACUGCGGGUUCGAGUCCCGUACGGAACG [U19C U26C G44A], 0.521; in that of GUUCCGUUGGCGUAAUGGCAACGCGUCUCCCUCCUAAGGAGAAGACUCCGGGUUUGAGUCCCGUACGGAACG [U19C G48C C55U], at most 0.5.
The same measure for GUUCCGUUGGCGUAAUGGGAACGCGUCUCCCUCCUAAGGAGACGACUGCGGGCUGGAGUCCCGUACCGCACG [U19G A43C U53C C55G G67C A69C]: at most 0.5; for GUUCCGUUGGCGUAAUGGCAACGCGUCUCCCUCCUAAGGAGAAGACUACAGGUUCGAGUCCCGUACGGAACG [U19C G48A G50A]: 0.693; for GUUCCGUUGGCGUAAUGGCAACGCGUCUCCCUCCUAAGGAGAAGACUGCAGGUUAGAGUCCCAUAAGGAACG [U19C G50A C55A G63A C66A]: at most 0.5.
